Broadly, the Ki is the equilibrium dissociation constant of an inhibitor or competing ligand from its target.

The target in experiment [1] is cGMP-dependent 3',5'-cyclic phosphodiesterase (Homo sapiens, UniProt O00408). In words: Inhibition of human lung low-affinity cGMP phosphodiesterases (10-50 uM/L). The method, boiled down: (§1)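 Enzyme source was lung cytosol from homogenized unaffected tissue of a patient undergoing total pulmectomy for pulmonary carcinoma. Phosphodiesterase activity was measured essentially by the Thompson and Appleman method. Substrates were cAMP or cGMP at 0.5–2 μmol/L for the high-affinity form and 10–50 μmol/L for the low-affinity form. Inhibitor was added at 0.25–1.0 mmol/L. K_I came from Dixon plots of initial rates.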
cGMP-dependent 3',5'-cyclic phosphodiesterase, sequence (O00408 whole entry): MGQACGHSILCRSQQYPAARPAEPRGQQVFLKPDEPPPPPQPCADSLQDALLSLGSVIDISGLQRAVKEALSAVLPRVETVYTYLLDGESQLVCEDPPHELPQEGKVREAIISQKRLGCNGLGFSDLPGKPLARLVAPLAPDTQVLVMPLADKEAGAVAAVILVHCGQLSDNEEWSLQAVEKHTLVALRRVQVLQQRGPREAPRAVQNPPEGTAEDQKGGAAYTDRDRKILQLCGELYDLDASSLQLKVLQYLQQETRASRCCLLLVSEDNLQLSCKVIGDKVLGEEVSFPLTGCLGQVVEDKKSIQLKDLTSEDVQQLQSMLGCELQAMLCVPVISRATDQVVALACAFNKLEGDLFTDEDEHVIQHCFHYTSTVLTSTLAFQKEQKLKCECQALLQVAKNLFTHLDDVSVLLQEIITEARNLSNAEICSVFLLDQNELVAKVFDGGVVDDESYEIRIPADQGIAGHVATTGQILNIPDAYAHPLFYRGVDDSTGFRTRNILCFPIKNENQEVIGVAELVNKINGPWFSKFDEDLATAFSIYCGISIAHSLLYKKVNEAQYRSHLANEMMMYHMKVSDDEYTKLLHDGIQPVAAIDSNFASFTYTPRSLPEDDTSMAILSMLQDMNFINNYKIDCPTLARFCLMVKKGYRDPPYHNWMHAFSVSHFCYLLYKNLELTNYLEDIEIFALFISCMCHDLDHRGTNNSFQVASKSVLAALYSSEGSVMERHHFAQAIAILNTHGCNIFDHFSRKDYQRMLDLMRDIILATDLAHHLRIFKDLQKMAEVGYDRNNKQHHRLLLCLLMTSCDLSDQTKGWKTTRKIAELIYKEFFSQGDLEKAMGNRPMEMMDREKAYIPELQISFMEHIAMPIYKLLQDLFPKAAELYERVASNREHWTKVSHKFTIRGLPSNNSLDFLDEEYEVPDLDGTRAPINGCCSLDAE

Experiment [2] can be described thus: Inhibition of human lung high-affinity cAMP phosphodiesterases (0.5-2 uM/L). The method, boiled down: as §1
Experiment [3] has as its target cGMP-specific 3',5'-cyclic phosphodiesterase (Homo sapiens, UniProt O76074). Description: Inhibition of human lung high-affinity cGMP phosphodiesterases (0.5-2 uM/L). The method, boiled down:
as §1

As to `C[C@@H](O)Cn1cnc2c1c(=O)n(C)c(=O)n2C` [(R)-PROXYPHYLLINE], the Ki in experiment [1] was determined as 600 µM; in experiment [2], 500 µM; in experiment [3], 600 µM.
As for `C[C@H](O)Cn1cnc2c1c(=O)n(C)c(=O)n2C` [(S)-PROXYPHYLLINE], the Ki in experiment [1] stood at 700 µM; in experiment [2] it was 400 µM; in experiment [3], 600 µM.
For `CC(O)Cn1cnc2c1c(=O)n(C)c(=O)n2C` (centres undefined) [PROXYPHYLLINE] the same measures were 600 µM, 500 µM and 600 µM.

Source of the values: ChEMBL document CHEMBL1122482, “Optical resolution, absolute configuration, and activity of the enantiomers of proxyphylline” (J Med Chem, 1983).
